Experimental data: ChEMBL document CHEMBL1135913, “Structure-based design, synthesis, and biological evaluation of irreversible human rhinovirus 3C protease inhibitors. 6. Structure-activity studies of orally bioavailable, 2-pyridone-containing peptidomimetics” (J Med Chem, 2002)

Assays:
[1] = target: T1, Human rhinovirus A protease (Human rhinovirus sp., UniProt Q4U254); assay: Inhibition of HRV Protease 3CP (serotype 14).; set-up: species or system Rhinovirus B
T1 sequence (Q4U254 whole entry): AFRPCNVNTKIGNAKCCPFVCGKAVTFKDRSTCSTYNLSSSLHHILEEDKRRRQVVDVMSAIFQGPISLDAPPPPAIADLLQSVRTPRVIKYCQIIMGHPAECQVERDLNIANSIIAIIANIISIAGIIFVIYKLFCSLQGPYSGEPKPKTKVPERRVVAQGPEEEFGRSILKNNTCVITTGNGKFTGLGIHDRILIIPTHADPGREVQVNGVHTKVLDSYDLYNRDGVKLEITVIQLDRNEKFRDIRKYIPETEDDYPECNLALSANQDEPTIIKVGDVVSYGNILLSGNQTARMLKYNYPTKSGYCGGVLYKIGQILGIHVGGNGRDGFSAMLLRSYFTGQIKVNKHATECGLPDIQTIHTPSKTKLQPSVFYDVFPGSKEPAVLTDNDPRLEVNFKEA

[2] = target: T2, Human rhinovirus A protease (Human rhinovirus sp.) (UniProt Q4U254); assay: Inhibitory activity against Human Rhinovirus Protease 3C (serotype 14); conditions: Rhinovirus B
T2 sequence (whole entry): T1 sequence (Q4U254 whole entry)

[3] = target: T2, Human rhinovirus A protease (Human rhinovirus sp.); assay: (§1) cytotoxicity against HRV Protease 3CP (serotype 14)
[4] = target: T2, Human rhinovirus A protease (Human rhinovirus sp.); assay: (§2) cytotoxicity against Human Rhinovirus Protease 3C (serotype 14)
[5] = species on record: Homo sapiens; assay: Loss of compound (%metabolized) after 30 min exposure to human liver microsomes; conditions: read-out: Metabolism
[6] = target: T2, Human rhinovirus A protease (Human rhinovirus sp.); assay: cytotoxicity against HRV Protease 3CP (serotype 16); assay type: functional
[7] = target: T2, Human rhinovirus A protease (Human rhinovirus sp.); assay: cytotoxicity against HRV Protease 3CP (serotype 11); assay type: functional
[8] = Tmax value after 15 mg/kg iv dose in Dogs; assay type: ADME, organism-based, Canis lupus familiaris; set-up: dose 15 mg/kg, route intravenous; conditions: dog, in vivo
How it was run: (§3)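 Dogs (n = 3) received the compound iv or orally in 80:20 propylene glycol:water at 15.0 mg/mL. Blood was sampled periodically for up to 24 h. Plasma levels were measured by LC-MS (detection limit 5 ng/mL). Parameters came from noncompartmental analysis of each animal's concentration–time data.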

[9] = Plasma clearance after 15 mg/kg iv dose in Dogs; assay type: ADME, organism-based, Canis lupus familiaris; set-up: dose 15 mg/kg, route intravenous; conditions: dog; how it was run: as §3
[10] = target: T2, Human rhinovirus A protease (Human rhinovirus sp.); assay: cytotoxicity against HRV Protease 3CP (serotype 25); assay type: functional
[11] = AUC value after 15 mg/kg iv dose in Dogs; assay type: ADME, organism-based, Canis lupus familiaris; set-up: dose 15 mg/kg, route intravenous; conditions: dog, plasma; how it was run: as §3
[12] = target: T2, Human rhinovirus A protease (Human rhinovirus sp.); assay: cytotoxicity against HRV Protease 3CP (serotype 39); assay type: functional
[13] = target: T2, Human rhinovirus A protease (Human rhinovirus sp.); assay: cytotoxicity against HRV Protease 3CP (serotype 13); assay type: functional
[14] = target: T2, Human rhinovirus A protease (Human rhinovirus sp.); assay: cytotoxicity against HRV Protease 3CP (serotype 1A); assay type: functional
[15] = Plasma clearance after 30 mg/kg po dose in Dogs; assay type: ADME, organism-based, Canis lupus familiaris; set-up: dose 30 mg/kg, route oral; conditions: dog; how it was run: as §3
[16] = Half life period after 15 mg/kg iv dose in Dogs; assay type: ADME, organism-based, Canis lupus familiaris; set-up: dose 15 mg/kg, route intravenous; conditions: dog, in vivo; how it was run: as §3
[17] = target: T2, Human rhinovirus A protease (Human rhinovirus sp.); assay: cytotoxicity against HRV Protease 3CP (serotype 23); assay type: functional
[18] = AUC value after 30 mg/kg po dose in Dogs; assay type: ADME, organism-based, Canis lupus familiaris; set-up: dose 30 mg/kg, route oral; conditions: dog, plasma; how it was run: as §3
[19] = Half life period after 30 mg/kg po dose in Dogs; assay type: ADME, organism-based, Canis lupus familiaris; set-up: dose 30 mg/kg, route oral; conditions: dog, in vivo; how it was run: as §3
[20] = target: T2, Human rhinovirus A protease (Human rhinovirus sp.); assay: cytotoxicity against HRV Protease 3CP (serotype 2); assay type: functional
[21] = Tmax value after 30 mg/kg po dose in Dogs; assay type: ADME, organism-based, Canis lupus familiaris; set-up: dose 30 mg/kg, route oral; conditions: dog, in vivo; how it was run: as §3
[22] = target: T2, Human rhinovirus A protease (Human rhinovirus sp.); assay: cytotoxicity against HRV Protease 3CP (serotype 19); assay type: functional
[23] = target: T2, Human rhinovirus A protease (Human rhinovirus sp.); assay: cytotoxicity against HRV Protease 3CP (serotype 9); assay type: functional
[24] = species on record: Homo sapiens; assay: Half life upon exposure to human plasma
[25] = Cmax value after 15 mg/kg iv dose in Dogs; assay type: ADME, organism-based, Canis lupus familiaris; set-up: dose 15 mg/kg, route intravenous; conditions: dog, in vivo; how it was run: as §3
[26] = test system: Canis familiaris; assay: Volume distribution after 30 mg/kg po dose in Dogs; assay type: ADME, organism-based, Canis lupus familiaris; set-up: dose 30 mg/kg, route oral; conditions: dog, in vivo; how it was run: as §3
[27] = Oral bioavailability after 30 mg/kg po dose in Dogs; assay type: ADME, organism-based, Canis lupus familiaris; conditions: dog, in vivo; how it was run: as §3
[28] = target: T2, Human rhinovirus A protease (Human rhinovirus sp.); assay: cytotoxicity against HRV Protease 3CP (serotype 78); assay type: functional
[29] = target: T2, Human rhinovirus A protease (Human rhinovirus sp.); assay: cytotoxicity against HRV Protease 3CP (serotype 10); assay type: functional
[30] = Volume distribution after 15 mg/kg iv dose in Dogs; assay type: ADME, organism-based, Canis lupus familiaris; set-up: dose 15 mg/kg, route intravenous; conditions: dog, in vivo, read-out: V; how it was run: as §3
[31] = target: T2, Human rhinovirus A protease (Human rhinovirus sp.); assay: cytotoxicity against HRV Protease 3CP (serotype 3); assay type: functional
[32] = target: T2, Human rhinovirus A protease (Human rhinovirus sp.); assay: cytotoxicity against HRV Protease 3CP (serotype Hanks); assay type: functional
[33] = Cmax value after 30 mg/kg po dose in Dogs; assay type: ADME, organism-based, Canis lupus familiaris; set-up: dose 30 mg/kg, route oral; conditions: dog, in vivo; how it was run: as §3
[34] = target: T2, Human rhinovirus A protease (Human rhinovirus sp.); assay: as §1; assay type: functional
[35] = target: T2, Human rhinovirus A protease (Human rhinovirus sp.); assay: as §2; assay type: functional
[36] = target: T2, Human rhinovirus A protease (Human rhinovirus sp.); assay: cytotoxicity against Human Rhinovirus Protease 3C (serotype 10); assay type: functional
[37] = target: T2, Human rhinovirus A protease (Human rhinovirus sp.); assay: cytotoxicity against Human Rhinovirus Protease 3C (serotype 1A); assay type: functional
[38] = Half life upon exposure to human plasma; assay type: ADME, cell-free
How it was run: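 Pooled heparinized human plasma from 10 donors (stored at -70 °C), or 100 mM potassium phosphate buffer pH 7.4, n = 3 each. Compound added from fresh 5 mM acetonitrile stock to 25 μM final. Incubated at 37 °C for 1–3 h with regular sampling, acetonitrile precipitation, HPLC-UV at 212 nm. Half-life from linear regression of mean concentration–time data.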

[39] = Loss of compound (%metabolized) after 30 min exposure to human liver microsomes; assay type: ADME, Microsome; conditions: read-out: Metabolism
How it was run: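 Pooled human liver microsomes (1 mg/mL, 6–8 livers) with 2 mM NADPH in 100 mM potassium phosphate pH 7.4 were preincubated 1 min at 37 °C. Compound was added at 25 μM and incubated 30 min, then quenched with acetonitrile. Loss was measured against time-zero controls by reversed-phase HPLC with UV at 215 nm.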

In the case of `CCOC(=O)/C=C/[C@H](CCC(N)=O)NC(=O)[C@H](Cc1ccccc1)n1cccc(NC(=O)C(C)(C)C)c1=O`, the EC50 [1] is reported as 0.518 µM, the K obs / 1 [2] is reported as 5040 M⁻¹ s⁻¹ and the CC50 [3] is reported as over 10 µM.
`CCOC(=O)/C=C/[C@H](C[C@H]1CCNC1=O)NC(=O)[C@H](Cc1ccccc1)n1cccc(NC(=O)OCc2ccccc2)c1=O` gave an EC50 [1] of 0.469 µM, a K obs / 1 [2] of 6340 M⁻¹ s⁻¹ and a CC50 [3] of over 10 µM.
Work on `CCOC(=O)/C=C/[C@H](CCC(N)=O)NC(=O)[C@H](Cc1ccccc1)n1ccc(C)c(NC(=O)OCc2ccccc2)c1=O` yielded a K obs / 1 [2] of 25800 M⁻¹ s⁻¹.
With `CCOC(=O)/C=C/[C@H](CCC(N)=O)NC(=O)[C@H](Cc1ccccc1)n1cccc(NC(=O)c2cc(Cl)on2)c1=O` the EC50 [1] was 0.024 µM, the K obs / 1 [2] was 134000 M⁻¹ s⁻¹ and the CC50 [3] was over 10 µM.
Work on `CCOC(=O)/C=C/[C@H](CCC(N)=O)NC(=O)[C@H](Cc1ccccc1)NC(=O)[C@H](CC(C)C)NC(=O)OCc1ccccc1` yielded a CC50 [4] of over 320 µM.
`Cc1cc(C(=O)Nc2cccn([C@@H](Cc3ccc(F)c(F)c3)C(=O)N[C@H](/C=C/C(=O)OC(C)C)C[C@@H]3CCNC3=O)c2=O)no1` gave a metabolised at 0.5 h [5] of 55%, a CC50 [6] of over 10 µM and a CC50 [7] of over 10 µM. The Tmax [8] was 4 min, the clearance [9] was 14.7 mL/min/kg and the CC50 [10] was over 10 µM. The AUC [11] was 17100 ng·h/mL, the CC50 [12] was over 10 µM and the CC50 [13] was over 10 µM. For the same compound, the CC50 [14] was over 10 µM, the CL/F [15] was 33 mL/min/kg and the half-life [16] was 3.23 h. For the same compound, the CC50 [17] was over 10 µM, the AUC [18] was 16300 ng·h/mL and the half-life [19] was 3.4 h. It also gave a CC50 [20] of over 10 µM, a Tmax [21] of 1.17 h and a CC50 [22] of over 10 µM. For the same compound, the CC50 [23] was over 10 µM, the half-life [24] was 9.7 h and the Cmax [25] was 10600 ng/mL. For the same compound, the V [26] was 9.6 L/kg, the bioavailability [27] was 48% and the CC50 [28] was over 10 µM. It also gave a CC50 [29] of over 10 µM, a Vd [30] of 4.2 L/kg and a CC50 [31] of over 10 µM. The CC50 [32] was over 10 µM, the Cmax [33] was 3500 ng/mL and the CC50 [34] was over 10 µM.
For `CCOC(=O)/C=C/[C@H](CCC(N)=O)NC(=O)[C@H](Cc1ccccc1)n1cccc(NC(=O)c2cc(C)on2)c1=O`, the EC50 [1] was 0.016 µM, the K obs / 1 [2] was 329000 M⁻¹ s⁻¹ and the CC50 [3] was over 10 µM.
Work on `CCOC(=O)/C=C/[C@H](CCC(N)=O)NC(=O)[C@H](Cc1ccccc1)n1cccc(NC(=O)OCc2ccccc2)c1=O` yielded a CC50 [35] of 50 µM, a CC50 [36] of over 10 µM and a CC50 [37] of over 10 µM.
Compound `CCOC(=O)/C=C/[C@H](CCC(N)=O)NC(=O)[C@H](Cc1ccccc1)n1cccc(NC(C)=O)c1=O` has an EC50 [1] of 0.888 µM, a K obs / 1 [2] of 7660 M⁻¹ s⁻¹ and a CC50 [3] of over 10 µM.
`CCOC(=O)/C=C/[C@H](CCC(N)=O)NC(=O)[C@H](Cc1ccccc1)n1cccc(NC(=O)C2CCCC2)c1=O` gave an EC50 [1] of 0.034 µM, a K obs / 1 [2] of 37400 M⁻¹ s⁻¹ and a CC50 [3] of over 10 µM.
Work on `CCOC(=O)/C=C/[C@H](C[C@@H]1CCNC1=O)NC(=O)[C@H](Cc1ccc(F)c(F)c1)n1cccc(NC(=O)c2cc(C)on2)c1=O` yielded an EC50 [1] of 0.001 µM, a K obs / 1 [2] of 1.8e+06 M⁻¹ s⁻¹ and a half-life [38] of 1.4 h. For the same compound, the metabolised at 0.5 h [39] was 80%, the CC50 [14] was over 10 µM and the CC50 [29] was over 10 µM. For the same compound, the CC50 [34] was over 10 µM.
